Data set [1] can be described thus: In vitro cellular toxicity against human umbilical vein endothelial cells (HUVEC) in MTS assay. Format: cell-based.
Data set [2] in a line: Mean plasma concentration measured in rat. In kind it is ADME, organism-based. The method in brief: (§1)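 Rats given a single oral dose of 5 mg/kg, no intravenous arm. Plasma drug concentrations followed over time and analysed by HPLC. Values are means (±SEM, n=3).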
A short description of data set [3]: Maximum time taken to reach mean plasma concentration, measured in rat. In kind it is ADME, organism-based. In outline:
as §1

Data set [4] in a line: Area under curve against time (0-8 hr) in rat. Format: ADME, organism-based. Details: time < 8 hr. The following applies: in vivo. The method in brief:
as §1

Data set [5] can be described thus: Aqueous solubility was determined at pH 7.4. The following applies: buffer. In kind it is physicochemical. The method in brief:
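Solubility determined in 0.05 M NaH₂PO₄ buffer at pH 7.4.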

A short description of data set [6]: Half-life was measured in rat. Format: ADME, organism-based. The settings on record: in vivo. In outline: as §1

The results in this text go back to ChEMBL document CHEMBL1134794, “Discovery of inhibitors of cell adhesion molecule expression in human endothelial cells. 1. Selective inhibition of ICAM-1 and E-selectin expression” (J Med Chem, 2001).

Structures are written as SMILES. Converted amounts (≈) assume the structure as drawn.

In the case of `Cc1ccc(Sc2cncc3sc(C(=O)NCCCN4CCOCC4)cc23)cc1`, in data set [1], the half-maximal inhibitory concentration (IC50) came to 68 µM.

On to `Cc1ccc(Sc2cncc3sccc23)cc1`, for which half-maximal inhibition in data set [1] (IC50) was put at 5.8 µM.

Turning to `Cc1ccc(Sc2cncc3sc(C(N)=O)cc23)c(C)c1`, the IC50 in data set [1] is greater than 10 µM.

On to `CCc1cc2c(O)ncnc2s1`, for which the IC50 in data set [1] was greater than 100 µM.

`Cc1cccc(Sc2cncc3sc(C(N)=O)cc23)c1` showed a half-inhibitory concentration (IC50) in data set [1] of 96 µM.

Regarding `Cc1ccc(Sc2cncc3sc(C(=O)O)cc23)cc1`, the highest level in data set [2] (Cmax) was 751 ng/mL. Further, the Tmax in data set [3] was 19.8 min. This compound came in with an exposure (AUC) at 8 h in data set [4] of 2950 ng·h/mL.

The compound `CCc1cc2c(SCc3ccccc3)ncnc2s1` came in with an IC50 in data set [1] greater than 100 µM.

In the case of `NC(=O)c1cc2c(Sc3ccc(C(F)(F)F)cc3)cncc2s1`, in data set [1], the IC50 came to 95 µM.

Regarding `Cc1ccc(Sc2cncc3sc(C(N)=O)cc23)cc1`, the IC50 in data set [1] was determined as 152 µM. Besides, in data set [5], the solubility stood at 400 µg/mL (≈ 1330 µM). Also, in data set [2], the Cmax was determined as 78 ng/mL. In addition, in data set [3], the Tmax came out at 15 min. Further, the AUC at 8 h in data set [4] amounted to 131 ng·h/mL. Also, the half-life in data set [6] is 60 min.

In turn, `CCc1cc2c(NCc3ccccc3)ncnc2s1` had an IC50 in data set [1] of 72 µM.

In data set [2], `Cc1ccc([S+]([O-])c2cncc3sc(C(N)=O)cc23)cc1` (centres undefined) had a Cmax of 476 ng/mL. Further, the Tmax in data set [3] was 25.2 min. This compound displayed an AUC at 8 h in data set [4] of 1240 ng·h/mL.

`NC(=O)c1cc2c(Sc3ccccn3)cncc2s1`: the IC50 in data set [1] is greater than 100 µM.

`Cc1ccc(Sc2cncc3sc(C(N)=O)cc23)cc1C` had an IC50 in data set [1] greater than 100 µM.

In the case of `Cc1ccc(Sc2cncc3sc(C(=N)S)cc23)cc1`, 51 µM corresponded to half-maximal inhibition in data set [1] (IC50).

In turn, `Cc1ccc(Sc2ccnc3sc(C(N)=O)cc23)cc1` showed an IC50 in data set [1] of 44 µM.

`CCc1cc2c(Sc3nnc(C)s3)ncnc2s1`: in data set [1], half-maximal inhibition (IC50) required 51 µM.

In the case of `Cc1ccc(Sc2cncc3sc(/C=N/OCC(=O)O)cc23)cc1`, in data set [1], the IC50 turned out to be 84 µM.

`CCc1cc2c(Sc3nnc(N)s3)ncnc2s1`: 95 µM corresponded to half-maximal inhibition in data set [1] (IC50).

`Cc1ccc(Sc2cncc3sc(C(=O)NN)cc23)cc1` gave an IC50 in data set [1] of 82 µM.

In the case of `CCc1cc2c(Cl)ncnc2s1`, in data set [1], the half-maximal inhibitory concentration (IC50) is greater than 100 µM.
